Laboratory results published in ChEMBL document CHEMBL5724801, “EUbOPEN Chemogenomics Library - Multiplex” (2024).
Several values for one entry are separate records, joined by “and”; a condition that tells them apart may be missing. Equal values may be shown once.

Tested on: U2OS
Assay: Multiplex assay against U2OS
Assay type: toxicity, cell-based
Details: human
How it was run: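 Per cents of healthy-nucleus cells form the tubulin, mitochondrial-mass and membrane-permeability phenotype values. Live cells were stained at seeding with Hoechst33342, BioTracker Green Microtubule Cytoskeleton Dye, MitoTracker Red and Annexin V Alexa Fluor 680. After compound addition they were imaged on a CQ1 microscope at 37°C and 5% CO2, and CellPathfinder machine-learning gating split them into Hoechst high-intensity objects or normal cells, normal cells into healthy, pyknosed or fragmented nuclei, and pyknosed cells into mitotic or apoptotic.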

[1] = 12 h, 1 µM, compound concentration 1 uM
[2] = 12 h, 10 µM, compound concentration 10 uM
[3] = 24 h, 1 µM, compound concentration 1 uM
[4] = 24 h, 10 µM, compound concentration 10 uM
[5] = 48 h, 1 µM, compound concentration 1 uM
[6] = 48 h, 10 µM, compound concentration 10 uM

**Q.** `Cl.Clc1cc2cc(c1)-c1cnn3ccc(nc13)NCCOCCO2` was tested. Which “Population Fragmented Nuclei (%)” value [1] did it give?
**A.** 3.05% and 2.1%

**Q.** And the “Population Healthy Nuclei (%)” value [1]?
**A.** 88.09% and 86.01%

**Q.** What about the “Population Hoechst High Intensity Objects (%)” value [1] of the same molecule?
**A.** 0%

**Q.** And the “Population Membrane Permeable-Phenotype (%)” value [1]?
**A.** 0.94% and 0.81%

**Q.** And the “Population Mitochondria Different-Phenotype (%)” value [1]?
**A.** 0% and 8.94%

**Q.** What about the “Population Mitotic Cells (%)” value [1] of the same molecule?
**A.** 56.25% and 94.12%

**Q.** And the “Population Normal (%)” value [1]?
**A.** 100%

**Q.** What about the “Population Pyknosed Nuclei (%)” value [1] of the same molecule?
**A.** 8.86% and 11.89%

**Q.** What about the “Population Tubulin-Different-Phenotype (%)” value [1] of the same molecule?
**A.** 0.94% and 0%

**Q.** What about the “Total Cell Count” value [1] of the same molecule?
**A.** 361 and 143

**Q.** What about the “Population Apoptotic (%)” value [2] of the same molecule?
**A.** 35.21% and 35.71%

**Q.** And the “Population Fragmented Nuclei (%)” value [2]?
**A.** 3.56% and 1.13%

**Q.** And the “Population Healthy Nuclei (%)” value [2]?
**A.** 82.38% and 83.05%

**Q.** And the “Population Hoechst High Intensity Objects (%)” value [2]?
**A.** 0%

**Q.** And the “Population Membrane Permeable-Phenotype (%)” value [2]?
**A.** 0.96% and 3.4%

**Q.** What about the “Population Mitotic Cells (%)” value [2] of the same molecule?
**A.** 64.79% and 64.29%

**Q.** And the “Population Normal (%)” value [2]?
**A.** 100%

**Q.** And the “Population Pyknosed Nuclei (%)” value [2]?
**A.** 14.06% and 15.82%

**Q.** What about the “Population Tubulin-Different-Phenotype (%)” value [2] of the same molecule?
**A.** 2.16% and 1.36%

**Q.** What about the “Total Cell Count” value [2] of the same molecule?
**A.** 505 and 177

**Q.** What about the “Population Apoptotic (%)” value [3] of the same molecule?
**A.** 43.75% and 57.89%

**Q.** What about the “Population Fragmented Nuclei (%)” value [3] of the same molecule?
**A.** 2.2% and 1.09%

**Q.** What about the “Population Healthy Nuclei (%)” value [3] of the same molecule?
**A.** 88.2% and 88.52%

**Q.** And the “Population Hoechst High Intensity Objects (%)” value [3]?
**A.** 0%

**Q.** And the “Population Membrane Permeable-Phenotype (%)” value [3]?
**A.** 0.68% and 3.09%

**Q.** And the “Population Mitochondria Different-Phenotype (%)” value [3]?
**A.** 0% and 5.56%

**Q.** And the “Population Mitotic Cells (%)” value [3]?
**A.** 56.25% and 42.11%

**Q.** What about the “Population Normal (%)” value [3] of the same molecule?
**A.** 100%

**Q.** What about the “Population Pyknosed Nuclei (%)” value [3] of the same molecule?
**A.** 9.6% and 10.38%

**Q.** And the “Population Tubulin-Different-Phenotype (%)” value [3]?
**A.** 0.45% and 0%

**Q.** And the “Total Cell Count” value [3]?
**A.** 500 and 183

**Q.** What about the “Population Apoptotic (%)” value [4] of the same molecule?
**A.** 55.41% and 45%

**Q.** What about the “Population Fragmented Nuclei (%)” value [4] of the same molecule?
**A.** 1.48% and 2.62%

**Q.** And the “Population Healthy Nuclei (%)” value [4]?
**A.** 86.37% and 79.91%

**Q.** What about the “Population Hoechst High Intensity Objects (%)” value [4] of the same molecule?
**A.** 0.16% and 0%

**Q.** What about the “Population Membrane Permeable-Phenotype (%)” value [4] of the same molecule?
**A.** 0.19% and 2.73%

**Q.** And the “Population Mitochondria Different-Phenotype (%)” value [4]?
**A.** 0% and 4.37%

**Q.** And the “Population Mitotic Cells (%)” value [4]?
**A.** 44.59% and 55%

**Q.** What about the “Population Normal (%)” value [4] of the same molecule?
**A.** 99.84% and 100%

**Q.** And the “Population Pyknosed Nuclei (%)” value [4]?
**A.** 12.15% and 17.47%

**Q.** What about the “Population Tubulin-Different-Phenotype (%)” value [4] of the same molecule?
**A.** 1.33% and 2.73%

**Q.** And the “Total Cell Count” value [4]?
**A.** 610 and 229

**Q.** What about the “Population Apoptotic (%)” value [5] of the same molecule?
**A.** 47.73% and 42.42%

**Q.** What about the “Population Fragmented Nuclei (%)” value [5] of the same molecule?
**A.** 3.1% and 2.92%

**Q.** And the “Population Healthy Nuclei (%)” value [5]?
**A.** 87.5% and 86.36%

**Q.** What about the “Population Hoechst High Intensity Objects (%)” value [5] of the same molecule?
**A.** 0%

**Q.** What about the “Population Membrane Permeable-Phenotype (%)” value [5] of the same molecule?
**A.** 0.98% and 3.01%

**Q.** What about the “Population Mitochondria Different-Phenotype (%)” value [5] of the same molecule?
**A.** 0% and 3.01%

**Q.** What about the “Population Mitotic Cells (%)” value [5] of the same molecule?
**A.** 52.27% and 57.58%

**Q.** What about the “Population Normal (%)” value [5] of the same molecule?
**A.** 100%

**Q.** And the “Population Pyknosed Nuclei (%)” value [5]?
**A.** 9.4% and 10.71%

**Q.** And the “Population Tubulin-Different-Phenotype (%)” value [5]?
**A.** 0.85% and 1.5%

**Q.** And the “Population Apoptotic (%)” value [6]?
**A.** 53.64% and 54.72%

**Q.** And the “Population Fragmented Nuclei (%)” value [6]?
**A.** 3.97% and 2.37%

**Q.** What about the “Population Healthy Nuclei (%)” value [6] of the same molecule?
**A.** 81.76% and 83.68%

**Q.** And the “Population Hoechst High Intensity Objects (%)” value [6]?
**A.** 0.19% and 0%

**Q.** And the “Population Membrane Permeable-Phenotype (%)” value [6]?
**A.** 1.39% and 4.4%

**Q.** And the “Population Mitochondria Different-Phenotype (%)” value [6]?
**A.** 0.46% and 3.77%

**Q.** And the “Population Mitotic Cells (%)” value [6]?
**A.** 46.36% and 45.28%

**Q.** What about the “Population Normal (%)” value [6] of the same molecule?
**A.** 99.81% and 100%

**Q.** And the “Population Pyknosed Nuclei (%)” value [6]?
**A.** 14.27% and 13.95%

**Q.** And the “Population Tubulin-Different-Phenotype (%)” value [6]?
**A.** 2.43% and 3.46%

**Q.** And the “Total Cell Count” value [6]?
**A.** 1060 and 380

**Q.** Which results are given for `CCOc1ccccc1C(=O)NCC1(N2CCN(CC)CC2)CCCCC1`?
**A.** Population Apoptotic (%) [1]: 45.83% and 31.82%; Population Fragmented Nuclei (%) [1]: 1.72% and 5.19%; Population Healthy Nuclei (%) [1]: 91.38% and 78.52%; Population Hoechst High Intensity Objects (%) [1]: 0%; Population Membrane Permeable-Phenotype (%) [1]: 1.26% and 8.49%; Population Mitotic Cells (%) [1]: 54.17% and 68.18%; Population Normal (%) [1]: 100%; Population Pyknosed Nuclei (%) [1]: 6.9% and 16.3%; Population Tubulin-Different-Phenotype (%) [1]: 0.63% and 0.94%; Total Cell Count [1]: 348 and 135; Population Apoptotic (%) [2]: 35% and 23.68%; Population Fragmented Nuclei (%) [2]: 1.81% and 4.03%; Population Healthy Nuclei (%) [2]: 80.05% and 70.47%; Population Hoechst High Intensity Objects (%) [2]: 0.23% and 0%; Population Membrane Permeable-Phenotype (%) [2]: 16.15% and 31.43%; Population Mitotic Cells (%) [2]: 65% and 76.32%; Population Normal (%) [2]: 99.77% and 100%; Population Pyknosed Nuclei (%) [2]: 18.14% and 25.5%; Population Tubulin-Different-Phenotype (%) [2]: 49.86% and 44.76%; Total Cell Count [2]: 442 and 149; Population Apoptotic (%) [3]: 46.15% and 50%; Population Fragmented Nuclei (%) [3]: 1.89% and 5.62%; Population Healthy Nuclei (%) [3]: 87.16% and 80.62%; Population Hoechst High Intensity Objects (%) [3]: 0%; Population Membrane Permeable-Phenotype (%) [3]: 1.21% and 8.53%; Population Mitochondria Different-Phenotype (%) [3]: 0% and 12.4%; Population Mitotic Cells (%) [3]: 53.85% and 50%; Population Normal (%) [3]: 100%; Population Pyknosed Nuclei (%) [3]: 10.95% and 13.75%; Population Tubulin-Different-Phenotype (%) [3]: 0.48% and 1.55%; Total Cell Count [3]: 475 and 160; Population Apoptotic (%) [4]: 52.04% and 44.44%; Population Fragmented Nuclei (%) [4]: 2.49% and 6.29%; Population Healthy Nuclei (%) [4]: 80.07% and 65.41%; Population Hoechst High Intensity Objects (%) [4]: 0%; Population Membrane Permeable-Phenotype (%) [4]: 8% and 10.58%; Population Mitotic Cells (%) [4]: 47.96% and 55.56%; Population Normal (%) [4]: 100%; Population Pyknosed Nuclei (%) [4]: 17.44% and 28.3%; Population Tubulin-Different-Phenotype (%) [4]: 29.33% and 41.35%; Population Apoptotic (%) [5]: 37.84% and 48.15%; Population Fragmented Nuclei (%) [5]: 2.6% and 4.8%; Population Healthy Nuclei (%) [5]: 88.67% and 71.62%; Population Hoechst High Intensity Objects (%) [5]: 0%; Population Membrane Permeable-Phenotype (%) [5]: 1.33% and 6.1%; Population Mitotic Cells (%) [5]: 62.16% and 51.85%; Population Normal (%) [5]: 100%; Population Pyknosed Nuclei (%) [5]: 8.74% and 23.58%; Population Tubulin-Different-Phenotype (%) [5]: 0.93% and 3.05%; Population Apoptotic (%) [6]: 58.2% and 70.77%; Population Fragmented Nuclei (%) [6]: 2.88% and 5.66%; Population Healthy Nuclei (%) [6]: 83.08% and 63.68%; Population Hoechst High Intensity Objects (%) [6]: 0.11% and 0%; Population Mitotic Cells (%) [6]: 41.8% and 29.23%; Population Normal (%) [6]: 99.89% and 100%; Population Pyknosed Nuclei (%) [6]: 14.04% and 30.66%; Population Tubulin-Different-Phenotype (%) [6]: 15.24% and 28.89%
